Data on 22 molecules can be found in ChEMBL document CHEMBL1147681, “Identification of a terphenyl derivative that blocks the cell cycle in the G0-G1 phase and induces differentiation in leukemia cells” (J Med Chem, 2006).

Active and inactive are the calls of the source. The calls are words filed in the database; no cut-off is given here.

The subject of assay [1] is HL-60. The assay is described as follows: Antiproliferative activity against human HL60 cell line. Type of assay: functional, cell-based. Put shortly: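 Cell growth inhibition measured by counting cells with an automatic cell counter in sensitive HL60, MDR HL60R and Bcr-Abl-expressing K562 cells. IC50 is the concentration inhibiting 50% of cell growth.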
The test system of assay [2] is HL-60. The assay is described as follows: Proapoptotic activity against human HL60 cell line. It is filed as functional, cell-based. An outline of the steps: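 Apoptosis assessed by morphological assay and annexin V test. AC50 is the concentration inducing apoptosis in 50% of cells.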
In assay [3] the test system is HL-60. Nature of the assay: Cell cycle arrest in human HL60 cells by accumulation at S phase at 30 uM. It is filed as functional, cell-based. An outline of the steps: (§1)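 HL60 cells were stained with propidium iodide and analysed by flow cytometry for sub-G0-G1, G0-G1, S and G2-M peaks against untreated control. Exposures were 50 µM for 8 h or 24 h, 10 µM for 96 h, and 20 or 30 µM for 24 h.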

Assay [4] concerns HL-60. The assay is described as follows: Cell cycle arrest in human HL60 cells by accumulation at G2/M phase at 20 uM. Type of assay: functional, cell-based. Put shortly:
as §1

Assay [5] relates to HL-60. The assay is described as follows: Cell cycle arrest in human HL60 cells by accumulation at G0/G1 phase at 10 uM after 96 hrs. It is filed as functional, cell-based. An outline of the steps: as §1
In assay [6] the test system is HL-60. Nature of the assay: Cell cycle arrest in human HL60 cells by accumulation at G0/G1 phase at 50 uM after 8 hrs. Type of assay: functional, cell-based. An outline of the steps:
as §1

Assay [7] deals with HL-60. Nature of the assay: Induction of differentiation of human HL60 cells at 10 uM measured as expression of monocytic marker CD14 after 4 days. It is filed as functional. An outline of the steps: (§2)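 HL60 cells exposed to 10 µM compound; CD14 (monocytic), CD11b and CD11c (granulocytic) surface expression measured by flow cytometry, as percentage of positive cells versus untreated control. Read-out given as 72 h in text, 4 days in table.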

In assay [8] the test system is HL-60. The assay is described as follows: Induction of differentiation of human HL60 cells at 10 uM measured as expression of granulocytic marker CD11b after 4 days. It is filed as functional. An outline of the steps: as §2
The subject of assay [9] is HL-60. The assay is described as follows: Induction of differentiation of human HL60 cells at 10 uM measured as expression of granulocytic marker CD11c after 4 days. It is filed as functional. Put shortly: as §2
Assay [10] has as its system HL-60. Nature of the assay: Cell cycle arrest in human HL60 cells by accumulation at G2/M phase at 10 uM. Type of assay: functional, cell-based. Put shortly: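 HL60 cells exposed for 24 h at 10 µM, stained with propidium iodide, and analysed by flow cytometry for DNA content. Sub-G0-G1 (apoptotic), G0-G1, S and G2-M peaks compared with untreated HL60 cells.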

Regarding `COc1cc(OC)cc(-c2ccc(-c3ccc(O)cc3)cc2)c1`, the half-inhibitory concentration (IC50) (in general, the point on the concentration scale where inhibition reaches its midpoint) in the assay on HL-60 [1] was found to be 2.5 µM. For the same molecule, the half-maximal activity concentration (AC50) – broadly, the concentration at which the activity in the assay is half-maximal – in the assay on HL-60 [2] came out at 30 µM.
In the case of `COc1cc(OC)cc(-c2cccc(-c3ccc(O)cc3)c2)c1`, it took 4.8 µM to reach half-maximal inhibition in the assay with HL-60 [1] (IC50). In addition, the activity in the assay on HL-60 [2] was half-maximal at 23 µM (AC50).
For the molecule `COc1ccc(-c2ccccc2-c2cc(OC)cc(OC)c2)cc1`, in the assay on HL-60 [1], half-maximal inhibition (IC50) required 7 µM. Moreover, in the assay on HL-60 [2], the AC50 came out at 15 µM.
With `COc1ccc(-c2ccc(-c3cc(OC)cc(OC)c3)cc2)cc1`, in the assay on HL-60 [1], 75 µM corresponded to half-maximal inhibition (IC50). The AC50 in the assay on HL-60 [2] was above 100 µM.
As to `COc1cc(/C=C/c2cccc(OC)c2O)cc(OC)c1`, half-maximal inhibition with HL-60 [1] (IC50) was put at 3.5 µM. Besides, in the assay on HL-60 [2], the AC50 was determined as 15 µM. The result in the assay on HL-60 [3] was Active.
Turning to `Oc1ccc(-c2cccc(-c3cc(O)cc(O)c3)c2)cc1`, the 50% inhibitory concentration (IC50) with HL-60 [1] is 27 µM. The molecule also returned an AC50 with HL-60 [2] of 63 µM.
`COc1ccc(-c2cccc(-c3cc(OC)cc(OC)c3)c2)cc1`: the half-maximal inhibitory concentration (IC50) in the assay with HL-60 [1] came out at 50 µM. In the assay with HL-60 [2], this molecule showed a concentration at half-maximal activity (AC50) above 100 µM.
Molecule `COc1cc(/C=C/c2ccc(O)cc2)cc(OC)c1` [PTEROSTILBENE] returned an AC50 in the assay on HL-60 [2] of 75 µM. That is a double-digit micromolar value.
On to `Oc1cc(O)cc(-c2ccc3cc(O)ccc3c2)c1`, for which the IC50 with HL-60 [1] stood at 28 µM. In addition, the AC50 in the assay on HL-60 [2] is 48 µM.
In the assay on HL-60 [1], `COc1cc(/C=C/c2cc(Cl)ccc2O)cc(OC)c1` displayed an IC50 of 14 µM. This molecule returned an AC50 in the assay with HL-60 [2] of 29 µM.
For `COc1cc(/C=C/c2ccccc2O)cc(OC)c1`, in that order: 9 µM and 35 µM.
In the case of `Oc1ccc(-c2ccccc2-c2cc(O)cc(O)c2)cc1`, the IC50 in the assay on HL-60 [1] stood at 3.5 µM. This molecule had an AC50 in the assay with HL-60 [2] of 9 µM. Also, the result in the assay with HL-60 [4] was Active.
As to `Oc1ccc(-c2ccc(-c3cc(O)cc(O)c3)cc2)cc1`, the outcome in the assay on HL-60 [5] and with HL-60 [6] was Active. The Activity is on record as 58% in the assay on HL-60 [7], 62% with HL-60 [8] and 60% in the assay on HL-60 [9]. Further, in the assay with HL-60 [1], the concentration for half-maximal inhibition (IC50) was 7 µM. Moreover, the AC50 in the assay on HL-60 [2] turned out to be 25 µM.
Regarding `COc1cc(OC)cc(-c2ccccc2-c2ccc(O)cc2)c1`, the IC50 in the assay on HL-60 [1] was 5 µM. This molecule yielded an AC50 in the assay with HL-60 [2] of 10 µM.
The matching figures for `CCOc1cc(/C=C/c2cc(OC)cc(OC)c2)ccc1O`: 11 µM and 18 µM.
With `Oc1ccc(/C=C/c2cc(O)cc(O)c2)cc1` [RESVERATROL], the Activity in the assay with HL-60 [7] came to 23%; in the assay with HL-60 [8], 24%; in the assay on HL-60 [9] it was 22%.
For the molecule `COc1ccc(/C=C/c2cc(OC)cc(OC)c2)cc1` [TRISMETHOXYRESVERATROL], the outcome in the assay on HL-60 [10] was Active. Further, the midpoint of inhibition in the assay on HL-60 [1], the IC50, lay at 2.5 µM. For the same molecule, the AC50 in the assay with HL-60 [2] turned out to be 4 µM.
For the molecule `COc1cc(/C=C/c2cccc(O)c2)cc(OC)c1`, in the assay with HL-60 [1], half-maximal inhibition (IC50) required 23 µM. In the assay with HL-60 [2], this molecule yielded an AC50 of 58 µM.
In the assay with HL-60 [1], `COc1cc(OC)cc(-c2ccc3cc(OC)ccc3c2)c1` displayed an IC50 of 76 µM. This molecule also gave an AC50 with HL-60 [2] of 91 µM.
The matching figures for `COc1cc(/C=C/c2cc(C(C)(C)C)c(O)c(C(C)(C)C)c2)cc(OC)c1`: 84 µM and above 100 µM.
The matching figures for `COc1cc(/C=C/c2cc(OC)c(O)c(OC)c2)cc(OC)c1`: 20 µM and 79 µM.
For `COc1cc(OC)cc(-c2ccc3cc(O)ccc3c2)c1`, in that order: 10 µM and 19 µM.
